Measured values reported in ChEMBL document CHEMBL2034860, “Cytotoxic heterocyclic triterpenoids derived from betulin and betulinic acid” (Bioorg Med Chem, 2012).
Blank lines part the entries; values can stand above or below the molecule they belong to.

Columns and labels:
CCRF-CEM [1] = test: Cytotoxicity against human CCRF-CEM cells after 72 hrs by MTT assay; type: functional, cell-based
[2] = Solubility of the compound in water based media; type: physicochemical; settings: buffer
K562 [3] = test: Cytotoxicity against human paclitaxel resistant K562 cells after 72 hrs by MTT assay; type: functional, cell-based; settings: K562, 72 h
Outline: (§1)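 Cells seeded at 2500–30,000 per well according to cell type and pre-incubated 24 h at 37 °C, 5% CO2. Four-fold dilutions of compounds dissolved in 10% DMSO were added at time zero, in quadruplicate, then incubated 72 h. MTT was added for a further 1–4 h and formazan dissolved in 10% aq SDS (pH 5.5) overnight at 37 °C. OD was read at 540 nm. Survival was taken as % of mean control OD, and IC50 was read from dose-response curves.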

[4] = Therapeutic index, ratio of IC50 for human BJ cells to IC50 for human CCRF-CEM cells; type: cell-based; settings: BJ cells versus CCRF-CEM cells, read-out: Ratio IC50
BJ = test: Cytotoxicity against human BJ cells after 72 hrs by MTT assay; type: cell-based; outline: as §1
K562 [5] = test: Cytotoxicity against human K562 cells after 72 hrs by MTT assay; type: functional, cell-based; settings: K562, 72 h; outline: as §1
[6] = Therapeutic index, ratio of IC50 for human BJ cells to IC50 for human K562 cells; type: cell-based; settings: BJ cells versus K562 cells, read-out: Ratio IC50
[7] = Therapeutic index, ratio of IC50 for human BJ cells to IC50 for paclitaxel-resistant human K562 cells; type: cell-based; settings: BJ cells versus paclitaxel-resistant K562 cells, read-out: Ratio IC50
MRC5 = test: Cytotoxicity against human MRC5 cells after 72 hrs by MTT assay; type: cell-based; settings: MRC5, 72 h; outline: as §1
CCRF-CEM [8] = test: Cytotoxicity against human daunorubicine resistant CEM cells after 72 hrs by MTT assay; type: functional, cell-based; outline: as §1
A549 = test: Cytotoxicity against human A549 cells after 72 hrs by MTT assay; type: functional, cell-based; settings: A549, 72 h; outline: as §1
HCT-116 [9] = test: Cytotoxicity against human p53-deficient HCT116 cells after 72 hrs by MTT assay; type: functional, cell-based; settings: HCT-116, 72 h; outline: as §1
HCT-116 [10] = test: Cytotoxicity against human HCT116 cells after 72 hrs by MTT assay; type: functional, cell-based; settings: HCT-116, 72 h; outline: as §1
[11] = Therapeutic index, ratio of IC50 for human MRC5 cells to IC50 for human CCRF-CEM cells; type: cell-based; settings: MRC5 cells versus CCRF-CEM cells, read-out: Ratio IC50

SMILES: CCOC(=O)C1=C(O)C(C)(C)[C@@H]2CC[C@]3(C)[C@H](CC[C@@H]4[C@H]5[C@H](C(C)C)CC[C@]5(C(=O)O)CC[C@]43C)[C@@]2(C)C1
- IC50 (CCRF-CEM [1]): 142 µM

- solubility [2]: Insoluble
SMILES: CC1(C)CC[C@]23CC[C@]4(C)[C@H](CC[C@@H]5[C@@]6(C)Cc7c[nH]nc7C(C)(C)[C@@H]6CC[C@]54C)[C@H]2[C@H]1OC3
- IC50 (CCRF-CEM [1]): 210 µM

SMILES: CC(C)[C@@H]1CC[C@]2(C(=O)O)CC[C@]3(C)[C@H](CC[C@@H]4[C@@]5(C)CC(Br)(Br)C(=O)C(C)(C)[C@@H]5CC[C@]43C)[C@@H]12
- IC50 (CCRF-CEM [1]): 1 µM
- IC50 (K562 [3]): 1.1 µM
- selectivity ratio [4]: > 10
- IC50 (BJ): 13.3 µM
- IC50 (K562 [5]): 0.9 µM
- selectivity ratio [6]: > 10
- selectivity ratio [7]: > 10
- IC50 (MRC5): 8 µM
- IC50 (CCRF-CEM [8]): 7 µM
- IC50 (A549): 8.4 µM
- IC50 (HCT-116 [9]): 2.6 µM
- IC50 (HCT-116 [10]): 2.4 µM
- selectivity ratio [11]: 8

SMILES: CC1(C)CC[C@]23CC[C@]4(C)[C@H](CC[C@@H]5[C@@]6(C)CC(Br)(Br)C(=O)C(C)(C)[C@@H]6CC[C@]54C)[C@H]2[C@H]1OC3
- IC50 (CCRF-CEM [1]): > 250 µM

SMILES: CC1(C)CC[C@]23CC[C@]4(C)[C@H](CC[C@@H]5[C@@]6(C)C/C(=C/O)C(=O)C(C)(C)[C@@H]6CC[C@]54C)[C@H]2[C@H]1OC3
- IC50 (CCRF-CEM [1]): > 250 µM

SMILES: C=C(C)[C@@H]1CC[C@]2(C(=O)O)CC[C@]3(C)[C@H](CC[C@@H]4[C@@]5(C)C/C(=C/O)C(=O)C(C)(C)[C@@H]5CC[C@]43C)[C@@H]12
- IC50 (CCRF-CEM [1]): 4 µM
- IC50 (K562 [3]): 12.7 µM
- selectivity ratio [4]: > 10
- IC50 (BJ): 55.5 µM
- IC50 (K562 [5]): 8.4 µM
- selectivity ratio [6]: 6.6
- selectivity ratio [7]: 4.4
- IC50 (MRC5): 29.9 µM
- IC50 (CCRF-CEM [8]): 29.6 µM
- IC50 (A549): 17.6 µM
- IC50 (HCT-116 [9]): 13.7 µM
- IC50 (HCT-116 [10]): 12.1 µM
- selectivity ratio [11]: 8.5

SMILES: CC(C)[C@@H]1CC[C@]2(C(=O)O)CC[C@]3(C)[C@H](CC[C@@H]4[C@@]5(C)C/C(=C/O)C(=O)C(C)(C)[C@@H]5CC[C@]43C)[C@@H]12
- IC50 (CCRF-CEM [1]): 61 µM

SMILES: CCOC(=O)C1=C(O)C(C)(C)[C@@H]2CC[C@]3(C)[C@H](CC[C@@H]4[C@H]5[C@H]6OC[C@@]5(CCC6(C)C)CC[C@]43C)[C@@]2(C)C1
- IC50 (CCRF-CEM [1]): > 250 µM

SMILES: C=C(C)[C@@H]1CC[C@]2(C(=O)O)CC[C@]3(C)[C@H](CC[C@@H]4[C@@]5(C)CC(C(=O)OCC)=C(O)C(C)(C)[C@@H]5CC[C@]43C)[C@@H]12
- IC50 (CCRF-CEM [1]): 161 µM

SMILES: C=C(C)[C@@H]1CC[C@]2(C(=O)O)CC[C@]3(C)[C@H](CC[C@@H]4[C@@]5(C)Cc6c[nH]nc6C(C)(C)[C@@H]5CC[C@]43C)[C@@H]12
- IC50 (CCRF-CEM [1]): 3 µM
- IC50 (K562 [3]): 3 µM
- solubility [2]: Insoluble
- IC50 (BJ): 35.8 µM
- IC50 (K562 [5]): 2.6 µM
- IC50 (MRC5): 14.1 µM
- IC50 (CCRF-CEM [8]): 10.4 µM
- IC50 (A549): 5.2 µM
- IC50 (HCT-116 [9]): 3.3 µM
- IC50 (HCT-116 [10]): 4.5 µM

- solubility [2]: Insoluble
SMILES: CC(C)[C@@H]1CC[C@]2(C(=O)O)CC[C@]3(C)[C@H](CC[C@@H]4[C@@]5(C)Cc6c[nH]nc6C(C)(C)[C@@H]5CC[C@]43C)[C@@H]12
- IC50 (CCRF-CEM [1]): 3 µM
- IC50 (K562 [3]): 2.7 µM
- IC50 (BJ): 22.4 µM
- IC50 (K562 [5]): 3.5 µM
- IC50 (MRC5): 13.4 µM
- IC50 (CCRF-CEM [8]): 8.2 µM
- IC50 (A549): 3.6 µM
- IC50 (HCT-116 [9]): 2.8 µM
- IC50 (HCT-116 [10]): 3.9 µM

- solubility [2]: Insoluble
SMILES: CC1(C)CC[C@]23CC[C@]4(C)[C@H](CC[C@@H]5[C@@]6(C)Cc7cnn(-c8ccccc8)c7C(C)(C)[C@@H]6CC[C@]54C)[C@H]2[C@H]1OC3
- IC50 (CCRF-CEM [1]): 250 µM

- solubility [2]: Insoluble
SMILES: C=C(C)[C@@H]1CC[C@]2(C(=O)O)CC[C@]3(C)[C@H](CC[C@@H]4[C@@]5(C)Cc6cnn(-c7ccccc7)c6C(C)(C)[C@@H]5CC[C@]43C)[C@@H]12
- IC50 (CCRF-CEM [1]): 31 µM

- solubility [2]: Insoluble
SMILES: CC(C)[C@@H]1CC[C@]2(C(=O)O)CC[C@]3(C)[C@H](CC[C@@H]4[C@@]5(C)Cc6cnn(-c7ccccc7)c6C(C)(C)[C@@H]5CC[C@]43C)[C@@H]12
- IC50 (CCRF-CEM [1]): 45 µM
